From ChEMBL document CHEMBL4819068, “Novel potent bifunctional carboxylesterase inhibitors based on a polyfluoroalkyl-2-imino-1,3-dione scaffold” (Eur J Med Chem, 2021)
The source made the active and inactive calls. The calls are words filed in the database; no cut-off is given here.

What was measured:
[1] = target: Cholinesterase (Equus caballus) (UniProt P81908); assay: Inhibition of equine serum BuChE at 20 uM using […] as substrate preincubated for 10 mins followed by substrate addition by Ellman's method relative to control
Summary of the method: (§1)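 Single-point screen at 20 μM in 0.1 M K/Na phosphate pH 7.5, 25 °C; 0.02 unit/mL enzyme, 1 mM ATCh (AChE) or BTCh (BChE), 0.33 mM DTNB; 2% DMSO final; 10 min preincubation then substrate; activity relative to inhibitor-free control; three separate experiments.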

Liver carboxylesterase [2] = target: T1, Liver carboxylesterase (Sus scrofa, UniProt Q29550); assay: Inhibition of porcine liver carboxylesterase using 4-NPA as substrate preincubated for 10 mins followed by substrate addition by spectrophotometric analysis; assay type: tissue-based
T1 sequence (Q29550 whole entry): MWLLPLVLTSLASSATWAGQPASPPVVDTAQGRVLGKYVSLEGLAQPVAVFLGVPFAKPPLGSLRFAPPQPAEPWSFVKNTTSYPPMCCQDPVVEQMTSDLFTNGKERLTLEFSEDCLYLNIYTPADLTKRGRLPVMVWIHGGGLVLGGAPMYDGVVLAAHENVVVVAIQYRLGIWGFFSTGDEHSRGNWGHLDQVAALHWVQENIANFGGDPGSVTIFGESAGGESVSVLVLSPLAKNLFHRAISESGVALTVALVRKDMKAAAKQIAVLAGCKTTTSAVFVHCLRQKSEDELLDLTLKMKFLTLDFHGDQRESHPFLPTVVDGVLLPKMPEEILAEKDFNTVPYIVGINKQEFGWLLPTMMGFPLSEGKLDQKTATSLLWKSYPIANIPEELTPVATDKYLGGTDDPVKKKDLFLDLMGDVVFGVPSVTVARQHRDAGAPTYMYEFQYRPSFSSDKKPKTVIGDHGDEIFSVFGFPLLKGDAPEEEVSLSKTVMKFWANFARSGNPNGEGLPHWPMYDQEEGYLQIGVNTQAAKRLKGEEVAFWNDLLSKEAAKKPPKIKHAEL
Summary of the method: (§2)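 Porcine liver CES, 0.02 unit/mL, in 0.1 M K/Na phosphate pH 8.0, 25 °C; compound in DMSO (2% v/v final) preincubated 10 min, then 1 mM 4-nitrophenyl acetate; 4-nitrophenol read at 405 nm, enzyme-free blanks. Screening at 20 μM in three separate experiments; IC50 from eight concentrations between 10^-12 and 10^-4 M, residual activity relative to inhibitor-free control.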

[3] = Antioxidant activity assessed as decrease in ABTS radical cation scavenging activity incubated for 24 hrs by UV-Vis spectrophotometric analysis; assay type: functional
Acetylcholinesterase [4] = target: T2, Acetylcholinesterase (Homo sapiens, UniProt P22303); assay: Inhibition of human erythrocyte AChE at 20 uM using acetylthiocholine iodide as substrate preincubated for 10 mins followed by substrate addition by Ellman's method relative to control; summary of the method: as §1
[5] = Antioxidant activity assessed as trolox equivalent of ABTS radical cation scavenging activity incubated for 24 hrs by UV-Vis spectrophotometric analysis; assay type: functional
Liver carboxylesterase 1 = target: T3, Liver carboxylesterase 1 (Homo sapiens, UniProt P23141); assay: Inhibition of human recombinant CES1 expressed in baculovirus infected BTI insect cells using 4-NPA as substrate by spectrophotometric analysis
T3 sequence (P23141 whole entry): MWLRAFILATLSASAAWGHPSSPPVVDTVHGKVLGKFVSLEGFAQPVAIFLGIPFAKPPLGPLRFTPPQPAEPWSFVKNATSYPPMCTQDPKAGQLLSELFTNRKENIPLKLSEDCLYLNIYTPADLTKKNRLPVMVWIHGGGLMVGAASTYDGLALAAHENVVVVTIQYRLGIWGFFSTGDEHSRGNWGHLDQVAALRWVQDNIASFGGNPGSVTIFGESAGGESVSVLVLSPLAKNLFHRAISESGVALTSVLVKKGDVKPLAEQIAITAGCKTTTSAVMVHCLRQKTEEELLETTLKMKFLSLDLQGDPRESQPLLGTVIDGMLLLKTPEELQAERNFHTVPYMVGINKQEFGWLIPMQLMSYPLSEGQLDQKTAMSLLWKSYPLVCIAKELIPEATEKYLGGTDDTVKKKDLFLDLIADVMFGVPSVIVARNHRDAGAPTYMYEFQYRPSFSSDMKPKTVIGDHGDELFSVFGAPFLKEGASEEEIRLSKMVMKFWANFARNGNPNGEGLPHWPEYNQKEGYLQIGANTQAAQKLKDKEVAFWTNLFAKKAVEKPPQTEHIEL
Summary of the method: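 Recombinant hCES1 (baculovirus/BTI insect cells), 0.02 unit/mL, in 0.1 M K/Na phosphate pH 7.4, 25 °C; compound (DMSO, 2% v/v final) preincubated 10 min, then 1 mM 4-nitrophenyl acetate added; 4-nitrophenol release read at 405 nm against enzyme-free blank. IC50 from eight concentrations (10^-12–10^-4 M) relative to inhibitor-free control.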

Acetylcholinesterase [6] = target: T2, Acetylcholinesterase; assay: Inhibition of human erythrocyte AChE using acetylthiocholine iodide as substrate preincubated for 10 mins followed by substrate addition by Ellman's method
Cholinesterase = Cholinesterase (Equus caballus, UniProt P81908); assay: Inhibition of equine serum BuChE using […] as substrate preincubated for 10 mins followed by substrate addition by Ellman's method
[7] = Cytotoxicity against human FetMSC cells assessed as reduction in cell viability after 72 hrs by MTT assay; assay type: cell-based
Summary of the method: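 Human fetal MSC (bone-marrow fibroblast-like, nonimmortalized; ≤10–15 passages) grown in F12/DMEM with 10% FBS, 3 mM L-glutamine, penicillin/streptomycin. Seeded at 6×10^3 cells/well; after 24 h, medium replaced with compound at 100, 250, 500 μM for 72 h; controls 0.1% DMSO. MTT 0.5 mg/ml for 4 h, formazan dissolved in DMSO, read at 570 nm; control = 100%.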

[8] = Acute toxicity in ip dosed CD-1 mouse observed for 14 days; assay type: organism-based; conditions: in vivo, time 14 day
Summary of the method: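 CD-1 mice given compound intraperitoneally in 2% (w/v) starch mucilage, three animals per dose group; lethality observed over 14 days; procedure based on OECD recommendations.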

Liver carboxylesterase [9] = target: T1, Liver carboxylesterase; assay: Inhibition of porcine liver carboxylesterase at 20 uM using 4-NPA as substrate preincubated for 10 mins followed by substrate addition by spectrophotometric analysis relative to control; assay type: tissue-based; conditions: pig, probe 4-NPA; summary of the method: as §2

Chain of Cholinesterase (Equus caballus) (P81908 whole entry): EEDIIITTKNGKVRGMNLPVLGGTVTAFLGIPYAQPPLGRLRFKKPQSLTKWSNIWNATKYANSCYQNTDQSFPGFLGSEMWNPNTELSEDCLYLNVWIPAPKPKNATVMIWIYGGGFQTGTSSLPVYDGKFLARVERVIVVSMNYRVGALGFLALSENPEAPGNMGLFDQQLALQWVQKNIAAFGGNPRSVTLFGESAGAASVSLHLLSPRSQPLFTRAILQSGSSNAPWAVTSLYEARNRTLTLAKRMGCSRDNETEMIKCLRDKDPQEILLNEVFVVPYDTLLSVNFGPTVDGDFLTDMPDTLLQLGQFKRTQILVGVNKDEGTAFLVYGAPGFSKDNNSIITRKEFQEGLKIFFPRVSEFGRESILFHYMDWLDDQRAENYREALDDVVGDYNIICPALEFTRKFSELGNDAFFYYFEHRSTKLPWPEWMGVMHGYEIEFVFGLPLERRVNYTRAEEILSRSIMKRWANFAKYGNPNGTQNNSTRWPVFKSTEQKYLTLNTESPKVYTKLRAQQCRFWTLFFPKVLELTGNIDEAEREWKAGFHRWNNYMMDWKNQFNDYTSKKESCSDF
Chain of Cholinesterase (P81908 whole entry): as above
T2 sequence (P22303 whole entry): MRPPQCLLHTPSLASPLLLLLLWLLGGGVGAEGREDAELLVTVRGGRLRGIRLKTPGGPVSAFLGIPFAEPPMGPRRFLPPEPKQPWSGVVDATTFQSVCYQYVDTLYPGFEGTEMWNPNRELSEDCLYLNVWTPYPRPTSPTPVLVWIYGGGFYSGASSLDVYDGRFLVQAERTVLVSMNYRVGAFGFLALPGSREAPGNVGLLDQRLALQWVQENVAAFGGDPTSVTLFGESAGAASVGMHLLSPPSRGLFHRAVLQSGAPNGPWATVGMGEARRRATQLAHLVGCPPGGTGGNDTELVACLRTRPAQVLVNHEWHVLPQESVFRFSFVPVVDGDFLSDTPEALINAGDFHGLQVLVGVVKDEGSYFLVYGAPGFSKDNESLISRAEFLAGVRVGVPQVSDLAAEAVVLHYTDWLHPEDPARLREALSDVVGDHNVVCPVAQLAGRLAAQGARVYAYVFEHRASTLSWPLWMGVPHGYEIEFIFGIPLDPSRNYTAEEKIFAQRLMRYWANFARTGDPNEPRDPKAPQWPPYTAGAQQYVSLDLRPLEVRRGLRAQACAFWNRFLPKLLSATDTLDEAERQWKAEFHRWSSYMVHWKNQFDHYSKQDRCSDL

SMILES | inhibition [1] | IC50 (Liver carboxylesterase [2]) | IC50 [3] | inhibition (Acetylcholinesterase [4]) | Activity [5] | IC50 (Liver carboxylesterase 1) | IC50 (Acetylcholinesterase [6]) | IC50 (Cholinesterase) | IC50 [7] | LD50 at 336 h [8] | inhibition at 20 µM (Liver carboxylesterase [9])
Cc1ccc(N/N=C(\C(=O)c2ccccc2)C(=O)C(F)(F)F)cc1 | 19.4% | 5.54 µM | 12.8 µM | 9.1% | 1.7 |  |  |  |  |  | 
COC(=O)/C(=N\Nc1ccc(OC)cc1)C(=O)C(F)(F)C(F)(F)C(F)(F)F | 21.2% | 0.103 µM | 50.3 µM | 7.1% | 0.4 | 0.111 µM |  |  |  |  | 
CCOC(=O)/C(=N\Nc1cccc(C)c1)C(=O)C(F)(F)F |  | 0.00727 µM | 25.4 µM |  | 0.85 | 0.00517 µM | 30.4 µM | 38.1 µM | > 500 µM | 300 mg/kg | 
CCOC(=O)/C(=N\Nc1ccc(C(=O)OCC)cc1)C(=O)C(F)(F)F |  | 0.0471 µM | 193 µM |  | 0.1 |  | 3.79 µM | 19.6 µM |  |  | 
CCOC(=O)/C(=N\Nc1ccccc1C(=O)OCC)C(=O)C(F)(F)F |  | 0.0416 µM |  |  | 0.04 |  | 0.481 µM | 0.122 µM |  |  | 
CCOC(=O)/C(=N\Nc1ccc(Br)cc1)C(=O)C(F)(F)F |  | 0.00514 µM | 36.3 µM |  | 0.53 | 0.0153 µM | 1.36 µM | 2.02 µM | > 500 µM | 300 mg/kg | 
O=[N+]([O-])c1ccc(OP(=O)(O)Oc2ccc([N+](=O)[O-])cc2)cc1 | inactive |  |  | inactive |  |  |  |  |  |  | 
CCOC(=O)/C(=N\Nc1ccc(C)cc1)C(=O)C(F)F | 12.4% | 3.23 µM | 53.3 µM | 18.2% | 0.37 |  |  |  |  |  | 
COC(=O)/C(=N\Nc1ccc(OC)cc1)C(=O)C(F)(F)F |  | 0.0467 µM | 22.5 µM |  | 0.97 | 0.0213 µM | 30.3 µM | 49.6 µM |  |  | 
CCOC(=O)/C(=N\Nc1ccc(F)cc1)C(=O)C(F)(F)F |  | 0.00716 µM | 35.3 µM |  | 0.6 | 0.0223 µM | 2.67 µM | 11.3 µM | > 500 µM |  | 
COC(=O)/C(=N\Nc1ccccc1[N+](=O)[O-])C(=O)C(F)(F)F |  | 0.00765 µM |  |  | 0.03 | 0.102 µM | 20.9 µM | 45.1 µM | > 500 µM | 300 mg/kg | 
CCOC(=O)/C(=N\Nc1ccc(OC)cc1)C(=O)C(F)(F)F | 24.3% | 0.0131 µM | 19.3 µM |  | 1 | 0.00429 µM | 4.62 µM |  |  |  | 
CCOC(=O)/C(=N\Nc1ccc(C)cc1)C(=O)C(F)(F)C(F)(F)F |  | 0.164 µM | 55.2 µM | 11.5% | 0.36 | 0.0474 µM |  | 31.1 µM |  |  | 
CCOC(=O)/C(=N\Nc1ccc(C)cc1)C(C)=O | inactive |  | 52.4 µM | 6.8% | 0.38 |  |  |  |  |  | 12.1%
Oc1ccccc1O [CATECHOL] |  |  | 16.4 µM |  | 1.2 |  |  |  |  |  | 
Cc1c(C)c2c(c(C)c1O)CCC(C)(C(=O)O)O2 (stereo not given) [TROLOX] |  |  | 20.4 µM |  | 1 |  |  |  |  |  | 
O=C1O[C@H]([C@@H](O)CO)C(O)=C1O [ASCORBIC ACID] |  |  | 21.6 µM |  | 0.98 |  |  |  |  |  | 
CC(=O)/C(=N\Nc1ccc(C)cc1)C(=O)C(F)(F)F | 13.4% | 56.6 µM | 15.6 µM | 11% | 1.33 |  |  |  |  |  | 
CCOC(=O)/C(=N\Nc1ccc(C)cc1)C(=O)C(F)(F)C(F)(F)C(F)(F)C(F)(F)F | 4% | 0.0893 µM | 66.6 µM | 17.2% | 0.26 |  |  |  |  |  | 
CCOC(=O)/C(=N\Nc1ccccc1[N+](=O)[O-])C(=O)C(F)(F)F |  | 0.00495 µM |  |  | 0.04 | 0.0241 µM | 0.759 µM | 8.06 µM | > 500 µM | 300 mg/kg | 
COC(=O)/C(=N\Nc1ccccc1)C(=O)C(F)(F)F |  | 0.0555 µM | 26.6 µM |  | 0.78 | 0.0115 µM | 20.1 µM | 14.5 µM |  |  | 
CCOC(=O)/C(=N\Nc1ccc(C)cc1)C(=O)C(F)(F)C(F)(F)C(F)(F)F |  | 0.102 µM | 62.3 µM | 23.6% | 0.3 |  |  | 42.1 µM |  |  | 
COC(=O)/C(=N\Nc1ccc(C)cc1)C(=O)C(F)F | 2.3% | 1.57 µM | 52.6 µM | 5.8% | 0.38 |  |  |  | > 500 µM |  | 
